# Square brackets hold non-standard residues; d marks the D form. Peptide text beside a SMILES is read from it. Sar = CNCC(=O)O
# How the values were obtained:
# Rattus norvegicus [1] = organism: Rattus norvegicus; assay: Compound was tested for antagonist activity in rat isolated uterus assay; pA2 is the negative logarithm of the concentration of antagonist that reduces the response to an ED50 dose of angiotensin II to the response to half the ED50 dose; assay type: functional; settings: read-out: pA2 (converted)
# How it was run: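 Isolated uterus from diethylstilbestrol-primed female Sprague-Dawley rats (150-250 g), challenged every 12 min. Antagonist was given 2 min before an ED50 dose of ANG II. Where antagonism appeared non-competitive, each tissue received a single "pA2 dose" and the ANG II response was measured after 2 min (mean of four determinations). Otherwise values are mean ± SEM (number of animals).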
# Rattus norvegicus [2] = organism: Rattus norvegicus; assay: Compound was tested for agonist activity in rat isolated uterus assay; assay type: functional
# How it was run: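 Uteri from diethylstilbestrol-primed female Sprague-Dawley rats (150-250 g). Peptides were stored lyophilized at -20 °C, with 1 mg/mL stock solutions made weekly and assay dilutions made daily. Tissue was challenged every 12 min. Agonist activity is expressed relative to ANG II = 100%, as mean ± SEM with the number of animals.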
smiles,measurement,setting,value
CC[C@H](C)[C@H](NC(=O)[C@H](Cc1ccc(OC)cc1)NC(=O)[C@@H](NC(=O)[C@H](CCCN=C(N)N)NC(=O)CNC)C(C)C)C(=O)N[C@@H](Cc1c[nH]cn1)C(=O)N1CCC[C@H]1C(=O)N[C@@H](Cc1ccccc1)C(=O)O,Kb,Rattus norvegicus [1],7.94 nM
same,Activity,Rattus norvegicus [2],<0.1%
CC[C@H](C)[C@H](NC(=O)[C@H](Cc1ccc(O)cc1)NC(=O)[C@@H](NC(=O)[C@@H](N)CCCN=C(N)N)C(C)C)C(=O)N[C@@H](Cc1c[nH]cn1)C(=O)N1CCC[C@H]1C(=O)N[C@@H](Cc1c[nH]c2ccccc12)C(=O)O,Kb,Rattus norvegicus [1],200 nM
same,Activity,Rattus norvegicus [2],<0.1%
CC[C@H](C)[C@H](NC(=O)[C@@H]1CCCN1C(=O)[C@H](Cc1c[nH]cn1)NC(=O)[C@@H](NC(=O)[C@H](Cc1ccc(OC)cc1)NC(=O)[C@@H](NC(=O)[C@H](CCCN=C(N)N)NC(=O)CNC)C(C)C)[C@@H](C)CC)C(=O)O,Kb,Rattus norvegicus [1],63.1 nM
same,Activity,Rattus norvegicus [2],<0.1%
CC[C@H](C)[C@H](NC(=O)[C@H](Cc1ccc(OC)cc1)NC(=O)[C@@H](NC(=O)[C@@H](N)CCCN=C(N)N)C(C)C)C(=O)N[C@@H](Cc1c[nH]cn1)C(=O)N1CCC[C@H]1C(=O)N[C@@H](Cc1ccccc1)C(=O)O,Kb,Rattus norvegicus [1],> 1000 nM
same,Activity,Rattus norvegicus [2],<0.1%
CC[C@H](C)[C@H](NC(=O)[C@H](Cc1ccc(OC)cc1)NC(=O)[C@@H](NC(=O)[C@H](CCCN=C(N)N)NC(=O)CNC)C(C)C)C(=O)N[C@@H](Cc1c[nH]cn1)C(=O)N1CCC[C@H]1C(=O)N[C@@H](Cc1c[nH]c2ccccc12)C(=O)O,Kb,Rattus norvegicus [1],79.4 nM
same,Activity,Rattus norvegicus [2],<0.1%
CC[C@H](C)[C@H](NC(=O)[C@H](Cc1ccc(OC)cc1)NC(=O)[C@@H](NC(=O)[C@@H](N)CCCN=C(N)N)C(C)C)C(=O)N[C@@H](Cc1c[nH]cn1)C(=O)N1CCC[C@H]1C(=O)N[C@@H](Cc1c[nH]c2ccccc12)C(=O)O,Kb,Rattus norvegicus [1],> 1000 nM
same,Activity,Rattus norvegicus [2],<0.1%
CC[C@H](C)[C@H](NC(=O)[C@@H]1CCCN1C(=O)[C@H](Cc1c[nH]cn1)NC(=O)[C@@H](NC(=O)[C@H](Cc1ccc(OC)cc1)NC(=O)[C@@H](NC(=O)[C@@H](N)CCCN=C(N)N)C(C)C)[C@@H](C)CC)C(=O)O,Kb,Rattus norvegicus [1],> 1000 nM
same,Activity,Rattus norvegicus [2],<0.1%
CC[C@H](C)[C@H](NC(=O)[C@H](Cc1ccc(O)cc1)NC(=O)[C@@H](NC(=O)[C@H](CCCN=C(N)N)NC(=O)CNC)C(C)C)C(=O)N[C@@H](Cc1c[nH]cn1)C(=O)N1CCC[C@H]1C(=O)N[C@@H](Cc1c[nH]c2ccccc12)C(=O)O,Kb,Rattus norvegicus [1],20 nM
same,Activity,Rattus norvegicus [2],<0.1%
CC[C@H](C)[C@H](NC(=O)[C@@H]1CCCN1C(=O)[C@H](Cc1c[nH]cn1)NC(=O)[C@@H](NC(=O)[C@H](Cc1ccc(O)cc1)NC(=O)[C@@H](NC(=O)[C@H](CCCN=C(N)N)NC(=O)CNC)C(C)C)[C@@H](C)CC)C(=O)O,Kb,Rattus norvegicus [1],2 nM
same,Activity,Rattus norvegicus [2],<0.1%
CC[C@H](C)[C@H](NC(=O)[C@H](Cc1c[nH]c2ccccc12)NC(=O)[C@@H](NC(=O)[C@@H](N)CCCN=C(N)N)C(C)C)C(=O)N[C@@H](Cc1c[nH]cn1)C(=O)N1CCC[C@H]1C(=O)N[C@@H](Cc1ccccc1)C(=O)O (H-RVWIHPF-OH),Kb,Rattus norvegicus [1],> 1000 nM
same,Activity,Rattus norvegicus [2],<0.1%
CC[C@H](C)[C@H](NC(=O)[C@@H]1CCCN1C(=O)[C@H](Cc1c[nH]cn1)NC(=O)[C@@H](NC(=O)[C@H](Cc1c[nH]c2ccccc12)NC(=O)[C@@H](NC(=O)[C@@H](N)CCCN=C(N)N)C(C)C)[C@@H](C)CC)C(=O)O (H-RVWIHPI-OH),Kb,Rattus norvegicus [1],> 1000 nM
same,Activity,Rattus norvegicus [2],<0.1%
CC[C@H](C)[C@H](NC(=O)[C@H](Cc1c[nH]c2ccccc12)NC(=O)[C@@H](NC(=O)[C@H](CCCN=C(N)N)NC(=O)CNC)C(C)C)C(=O)N[C@@H](Cc1c[nH]cn1)C(=O)N1CCC[C@H]1C(=O)N[C@@H](Cc1ccccc1)C(=O)O (H-[Sar]RVWIHPF-OH),Kb,Rattus norvegicus [1],> 1000 nM
same,Activity,Rattus norvegicus [2],<0.1%
